Only some compounds are listed: those with a hit (about 2.8% of all), similar ones and a draw of the others.
NPY-Y2 antag: NPY-Y2 receptor antagonists, primary screen, cell-based | inhibition, % at 2.7 µM | NPY-Y2 expressing cells, antagonist mode | AID 793, 2007 | Neuropeptide Y receptor type 2 (Homo sapiens), P49146 | 140,000 compounds, 0.99% hits; in the data active = inhibition above about 17%;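 note: 0% = vehicle with agonist challenge and 100% = reference antagonist with challenge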
Rad51 HR inh: human RAD51 strand exchange inhibitors, primary screen, biochemical, fluorescence; hRad51 DNA strand exchange, fluorescence dequenching; inhibition, % at 10 µM; 200,000 compounds, 0.085% hits; AID 1385, 2008;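 active = inhibition above 40% at the single screening dose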;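 note: 0% = DMSO control wells and 100% = blanks with heterologous ssDNA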
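Read-out basis: percent inhibition relative to plate controls and blanks / Assay system: human Rad51 nucleoprotein filaments preassembled on unlabelled ssDNA / Timing: filaments 15 min 37 °C, then compound 30 min / Control set: per-plate controls and blanks / Technique: fluorescence dequenching at 485/520 nm / Compound: 10 µM final, single point / Also added: Fluorescein- and BHQ1-tagged 47-mer duplex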
Measles CPE: compounds protecting cells from measles virus cytopathic effect, primary screen, measles RdRp inhibitor project, single point, MLSMR library, absorbance. Measles virus-infected cells, CPE protection. protection (pct of control), % at 4 µM. 140,000 compounds, 1.5% hits. AID 841, 2007; in the data active = protection mostly above about 24%, no sharp cut-off; inactive = mostly below about 26%
NPY-Y2 PAM-ag: NPY-Y2 potentiators or agonists, primary screen, cell-based | activation, % at 3.6 µM | AID 1359, 2008 | 220,000 compounds, 0.45% hits | Neuropeptide Y receptor type 2 (Homo sapiens), P49146 | cells expressing NPY-Y2, potentiator/agonist read-out; in the data active = activation above about 27%;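 note: cells stimulated with NPY near EC25 plus isoproterenol at EC100; 0% = vehicle plus submaximal agonist and 100% = vehicle plus saturating agonist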
NPY-Y1 PAM-ag: NPY-Y1 receptor potentiators or agonists, primary screen, cell-based | Neuropeptide Y receptor type 1 (Homo sapiens), P25929 | NPY-Y1 expressing cells, potentiator/agonist activation | activation, % at 3.6 µM | 220,000 compounds, 0.37% hits | AID 1304, 2008; in the data active = activation above about 33%, passing the limit was not always enough;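 note: cells stimulated with NPY at EC10 then isoproterenol at EC100; 0% = low agonist plus stimulus and 100% = saturating agonist plus stimulus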
Target sequence (P25929 whole entry, looked up): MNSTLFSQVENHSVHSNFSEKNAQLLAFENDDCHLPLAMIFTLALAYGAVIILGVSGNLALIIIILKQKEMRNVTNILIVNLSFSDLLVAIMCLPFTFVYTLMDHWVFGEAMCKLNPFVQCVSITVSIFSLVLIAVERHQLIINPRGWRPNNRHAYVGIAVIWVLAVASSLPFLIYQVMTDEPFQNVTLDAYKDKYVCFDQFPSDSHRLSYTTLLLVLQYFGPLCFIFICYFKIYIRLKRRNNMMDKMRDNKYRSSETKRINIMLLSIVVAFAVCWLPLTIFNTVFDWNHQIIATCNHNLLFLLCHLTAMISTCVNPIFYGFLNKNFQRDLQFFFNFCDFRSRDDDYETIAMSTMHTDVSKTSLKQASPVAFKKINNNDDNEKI
NPY Y1 blocker: NPY-Y1 receptor antagonists, primary screen, cell-based. 200,000 compounds, 1% hits. AID 1040, 2008. HEK293-CNG Y1 cells, membrane potential fluorescence; NPY at EC95, then isoproterenol. inhibition, % at 3.6 µM;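 active = inhibition above the campaign mean inhibition of all tested compounds plus 3 SD, cut at about 20% in these data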;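 note: 0% = DMSO wells given NPY plus isoproterenol and 100% = isoproterenol alone without NPY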
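Material: HEK293 Y1/CNG channel cell line | Also added: NPY (25 nM), isoproterenol (1 µM), Ro 20-1724 (25 µM) | Compound: One concentration, 3.6 µM, in 0.4% DMSO | Schedule: 3 h dye uptake, 1 h room-temperature compound, 45 min post-isoproterenol | Signal: Membrane-potential fluorescent dye readout | Read-out: % inhibition of NPY effect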
NPY-Y1 confirm: NPY-Y1 potentiators or agonists, confirmation, cell-based. shares compounds with NPY-Y1 PAM-ag. cell-based NPY-Y1 potentiator/agonist assay. activation, % at 3.6 µM. 280 compounds, 20% hits; in the data active = activation above about 45%;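 note: cells challenged with NPY at its EC10 plus isoproterenol stimulus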
NPY-Y2 counter: NPY-Y2 potentiators or agonists, counter-screen for NPY-Y1 potentiator project, cell-based, fluorescence. shares compounds with NPY-Y1 PAM-ag. HEK293-CNG cells, membrane-potential fluorescence (FLIPR), 1536-well. activation, % at 3.6 µM. 280 compounds, 20% hits. AID 1649, 2009; in the data active = activation above about 33%
NPY-Y1 ag: NPY-Y1 direct agonists without NPY, confirmation, counter-screen for NPY-Y1 potentiator project, cell-based, fluorescence. AID 1697, 2009. HEK293 Y1-CNGC, membrane potential fluorescence, agonist mode. shares compounds with NPY-Y1 PAM-ag. activation, % at 3.6 µM. 280 compounds, 50% hits;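 active = percent activation above the mean of DMSO-only control wells plus 3 SD of those wells, cut at about 18% in these data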;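 note: cells challenged with isoproterenol plus Ro 20-1724 with no NPY in test wells; Y1 agonism lowers isoproterenol-driven cAMP and reduces probe fluorescence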
NPY-Y2 ag: NPY-Y2 direct agonists without NPY, counter-screen for NPY-Y1 potentiator project, cell-based, fluorescence. shares compounds with NPY-Y1 PAM-ag. HEK293 Y2-CNGC, membrane potential fluorescence, agonist mode. activation, % at 3.6 µM. 280 compounds, 67% hits;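 active = activation above the solvent-only control wells' mean plus 3 SD, cut at about 11% in these data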;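 note: 0% = DMSO with isoproterenol and 100% = 40 nM NPY maximal response; agonism lowers cAMP so well fluorescence drops in active wells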
CNGC counter: CNGC cAMP sensor activity inhibitors, counter-screen for NPY-Y1 potentiator/agonist project, cell-based, HEK293-CNG parental, membrane potential fluorescence, Y1 set | shares compounds with NPY-Y1 PAM-ag | isoproterenol cAMP | inhibition, % at 3.6 µM | 280 compounds, 42% hits;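 active = inhibition above the mean of stimulated solvent-only control wells plus 3 SD, cut at about 22% in these data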;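 note: 0% = isoproterenol-stimulated DMSO wells and 100% = unstimulated DMSO wells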
* marks the source's active call; other numbers are inactive results; . = no result given.

SMILES	NPY-Y2 antag	Rad51 HR inh	Measles CPE	NPY-Y2 PAM-ag	NPY-Y1 PAM-ag	NPY Y1 blocker	NPY-Y1 confirm	NPY-Y2 counter	NPY-Y1 ag	NPY-Y2 ag	CNGC counter
Cc1ccccc1-n1nc(C(=O)c2cccs2)cc(-c2nc3ccccc3[nH]2)c1=N	-2	-3	3	26	48*	-6	73*	65*	62*	66*	62*
Fc1cc(NC(=S)NCc2ccc(CNC(=S)Nc3ccc(Cl)c(F)c3)cc2)ccc1Cl	.	5	.	44	52*	.	71*	51*	55*	57*	55*
CC1CCC(C(C)C)C(OCC(O)CNC(C)c2ccccc2)C1 (centres undefined)	.	-17	.	17	43*	7	32	39*	45*	42*	14
COc1cccc(N=c2oc3cc(O)ccc3cc2C(=O)NCC2CCCO2)c1 (centres undefined)	.	-3	.	-7	-1	17	.	.	.	.	.
O=C(Cc1ccc(Cl)cc1)Nc1ncc([N+](=O)[O-])s1	.	13	.	11	36*	-3	8	14	14	11*	6
CCC(CC)C(=O)Nc1c2c(nn1-c1ccc(OC)cc1)CS(=O)C2 (centres undefined)	2	-2	5	2	41*	3	-2	-2	-4	2	2
Cc1ccc(NC(=O)CCC(=O)OCC(F)(F)C(F)F)cc1	4	-1	3	4	-1	-1	.	.	.	.	.
COc1nccnc1NS(=O)(=O)c1ccc(NS(=O)(=O)c2ccc(NC(C)=O)cc2)cc1	3	2	6	-3	81*	-1	5	-1	3	8	13
CC1CCC2C(=O)N(c3ccc(C(=O)Oc4cccc5cccnc45)cc3)C(=O)C2C1 (centres undefined)	0	-6	33	-5	16	-4	.	.	.	.	.
COc1ccc(-c2nn(-c3ccccc3)cc2CNCCN2CCOC2=O)c(F)c1	.	6	.	-14	0	1	.	.	.	.	.
O=C(COC(=O)c1cncc(Br)c1)NC1CCCC1	.	1	.	-13	-9	-8	.	.	.	.	.
COc1ccc(C2=NOC(C(=O)NC(C)C)C2)cc1 (centres undefined)	1	-8	4	4	5	-4	.	.	.	.	.
O=C(CSc1nc2cc(C(F)(F)F)ccc2n1Cc1ccccc1)NC1CCS(=O)(=O)C1 (centres undefined)	2	1	3	32	48*	-10	91*	63*	78*	53*	72*
CCCCOc1ccc2c(c1)C(=O)c1cc(O)ccc1-2	.	.	.	23	38*	-4	49*	41*	40*	39*	33*
COCCNC(=O)CS(=O)Cc1nc(-c2ccc(OC)cc2)oc1C (centres undefined)	2	4	11	8	-3	1	.	.	.	.	.
Clc1ccc(-[n+]2c(-c3cccc(Br)c3)[nH]c3nc4ccccc4nc32)cc1	.	-2	.	7	51*	.	50*	47*	5	36*	6
CCC(C)NC(=O)CSc1nc2ccc(N3CCOCC3)cc2c(=O)n1CCc1ccccc1 (centres undefined)	0	.	24	6	12	-4	.	.	.	.	.
Cc1nc(-c2ccccc2)sc1-c1nc(-c2cccnc2)ncc1S(=O)(=O)c1ccccc1	0	4	10	14	-4	2	.	.	.	.	.
CCCn1nc([N+](=O)[O-])c(C(C#N)c2nc3ccccc3s2)c(Cl)c1=O (centres undefined)	4	2	26	27	59*	-7	20	21	17	32*	17
CC1(C)Cc2c(cnn2-c2ccccc2)-c2c1c1ccccc1n2CC(O)CBr (centres undefined)	-3	16	13	13	50*	-14	25	13	12	12*	14
N=c1c2c(-c3ccccc3)c(-c3ccccc3)n(Cc3ccco3)c2ncn1CCCO	.	-11	.	-46	-47	.	.	.	.	.	.
COc1ccc(-n2nc3ccc(NS(C)(=O)=O)cc3n2)cc1Cl	0	14	7	20	42*	3	43	8	46*	16*	17
CCOCCOC(=O)COc1ccc(N2C(=O)c3ccccc3C2=O)cc1	2	5	29	11	44*	-3	83*	55*	63*	44*	80*
CCCC(=O)c1ccc(N2CCN(C(=O)c3ccccc3Br)CC2)c(F)c1	5	-16	25	8	34*	-19	-27	0	-11	-2	-1
COc1ccc(CN(C(=O)c2cccs2)C(C(=O)NC2CCCCC2)c2ccc3ncccc3c2)cc1 (centres undefined)	2	.	26	0	-9	5	.	.	.	.	.
NC(=O)c1cc(NC(=O)c2cc(Br)c(Br)s2)cc(C(N)=O)c1	.	3	.	2	0	2	.	.	.	.	.
O=c1[nH]c(CN2CCN(c3ccc(O)cc3)CC2)nc2scc(-c3ccc(Cl)cc3)c12	.	4	.	2	23	-2	.	.	.	.	.
COc1ccc(C2=CSC3=C(C(=O)c4cccc(S(=O)(=O)N(C)C)c4)CCN23)cc1	0	-10	16	-4	-5	7	.	.	.	.	.
COC(=O)c1sc(-c2ccc(C(C)(C)C)cc2)cc1NC(=O)c1ccccc1C(=O)O	.	.	.	20	63*	.	46*	31	39*	12*	24*
COC(=O)c1ccc(OCC2c3cc(OC)c(OC)cc3CCN2C(C)=O)cc1 (centres undefined)	.	3	.	1	-11	2	.	.	.	.	.
